Source: ChEMBL document CHEMBL1828615, “Synthesis of a series of 3,4-methanoarginines as side-chain conformationally restricted analogues of arginine” (Bioorg Med Chem, 2011)

What was measured:
[1] = substrate: N=C(N)NC[C@H]1C[C@@H]1[C@H](N)C(=O)O; assay: (§1) Ratio of Kcat to Km for bovine eNOS by Michaelis-Menten equation analysis; details: Bos taurus
Method in brief: (§2)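 Bovine eNOS run as a hemoglobin capture assay at 30 °C. The mix held varied substrate concentrations, 1.0 mM CaCl₂, 600 unit/mL calmodulin, NADPH, 0.125 mg/mL ferrous hemoglobin-A₀ and H₄B in 100 mM HEPES (pH 7.5). Enzyme addition started the reaction, and NO-driven hemoglobin oxidation was followed at 401 nm. Km and kcat came from a nonlinear Michaelis–Menten fit of activity versus substrate concentration.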

[2] = substrate: N=C(N)NCCC[C@H](N)C(=O)O; assay: as §1; details: Bos taurus; method in brief: as §2
[3] = substrate: N=C(N)NC[C@H]1C[C@H]1[C@H](N)C(=O)O; assay: as §1; details: Bos taurus; method in brief: as §2
[4] = substrate: N=C(N)NC[C@H]1C[C@@H]1[C@H](N)C(=O)O; assay: (§3) Activity of bovine eNOS by Michaelis-Menten equation analysis; details: Bos taurus; method in brief: as §2
[5] = substrate: N=C(N)NCCC[C@H](N)C(=O)O; assay: as §3; details: Bos taurus; method in brief: as §2
[6] = substrate: N=C(N)NC[C@H]1C[C@H]1[C@H](N)C(=O)O; assay: as §3; details: Bos taurus; method in brief: as §2
[7] = substrate: N=C(N)NC[C@H]1C[C@@H]1[C@H](N)C(=O)O; assay: (§4) Activity of mouse iNOS by Michaelis-Menten equation analysis
Method in brief: (§5)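 Murine iNOS kinetics used a hemoglobin capture assay at 30 °C, with no CaCl₂ or calmodulin. The mix held varied substrate concentrations, NADPH, 0.125 mg/mL ferrous hemoglobin-A₀ and H₄B in 100 mM HEPES (pH 7.5), and enzyme addition started it. Absorbance at 401 nm tracked NO-mediated hemoglobin oxidation. Km and kcat were obtained by nonlinear Michaelis–Menten regression of activity against substrate concentration.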

[8] = substrate: N=C(N)NCCC[C@H](N)C(=O)O; assay: as §4; method in brief: as §5
[9] = substrate: N=C(N)NC[C@H]1C[C@H]1[C@H](N)C(=O)O; assay: as §4; method in brief: as §5
[10] = substrate: N=C(N)NC[C@H]1C[C@@H]1[C@H](N)C(=O)O; assay: (§6) Ratio of Kcat to Km for mouse iNOS by Michaelis-Menten equation analysis; method in brief: as §5
[11] = substrate: N=C(N)NCCC[C@H](N)C(=O)O; assay: as §6; method in brief: as §5
[12] = substrate: N=C(N)NC[C@H]1C[C@H]1[C@H](N)C(=O)O; assay: as §6; method in brief: as §5

B1: Nitric oxide synthase 3 (Bos taurus), P29473 (protein)
chain: MGNLKSVGQEPGPPCGLGLGLGLGLCGKQGPASPAPEPSRAPAPATPHAPDHSPAPNSPTLTRPPEGPKFPRVKNWELGSITYDTLCAQSQQDGPCTPRCCLGSLVLPRKLQTRPSPGPPPAEQLLSQARDFINQYYSSIKRSGSQAHEERLQEVEAEVASTGTYHLRESELVFGAKQAWRNAPRCVGRIQWGKLQVFDARDCSSAQEMFTYICNHIKYATNRGNLRSAITVFPQRAPGRGDFRIWNSQLVRYAGYRQQDGSVRGDPANVEITELCIQHGWTPGNGRFDVLPLLLQAPDEAPELFVLPPELVLEVPLEHPTLEWFAALGLRWYALPAVSNMLLEIGGLEFSAAPFSGWYMSTEIGTRNLCDPHRYNILEDVAVCMDLDTRTTSSLWKDKAAVEINLAVLHSFQLAKVTIVDHHAATVSFMKHLDNEQKARGGCPADWAWIVPPISGSLTPVFHQEMVNYILSPAFRYQPDPWKGSATKGAGITRKKTFKEVANAVKISASLMGTLMAKRVKATILYASETGRAQSYAQQLGRLFRKAFDPRVLCMDEYDVVSLEHEALVLVVTSTFGNGDPPENGESFAAALMEMSGPYNSSPRPEQHKSYKIRFNSVSCSDPLVSSWRRKRKESSNTDSAGALGTLRFCVFGLGSRAYPHFCAFARAVDTRLEELGGERLLQLGQGDELCGQEEAFRGWAKAAFQASCETFCVGEEAKAAAQDIFSPKRSWKRQRYRLSTQAEGLQLLPGLIHVHRRKMFQATVLSVENLQSSKSTRATILVRLDTAGQEGLQYQPGDHIGICPPNRPGLVEALLSRVEDPPPPTESVAVEQLEKGSPGGPPPSWVRDPRLPPCTLRQALTFFLDITSPPSPRLLRLLSTLAEEPSEQQELETLSQDPRRYEEWKWFRCPTLLEVLEQFPSVALPAPLLLTQLPLLQPRYYSVSSAPNAHPGEVHLTVAVLAYRTQDGLGPLHYGVCSTWLSQLKTGDPVPCFIRGAPSFRLPPDPYVPCILVGPGTGIAPFRGFWQERLHDIESKGLQPAPMTLVFGCRCSQLDHLYRDEVQDAQERGVFGRVLTAFSREPDSPKTYVQDILRTELAAEVHRVLCLERGHMFVCGDVTMATSVLQTVQRILATEGDMELDEAGDVIGVLRDQQRYHEDIFGLTLRTQEVTSRIRTQSFSLQERHLRGAVPWAFDPPGPDTPGP
- kcat/Km [1]: 42000 M⁻¹ s⁻¹
- kcat/Km [2]: 73000 M⁻¹ s⁻¹
- kcat/Km [3]: 920 M⁻¹ s⁻¹
- Km [4]: 3.6 µM
- Km [5]: 1.1 µM
- Km [6]: 163 µM

B2: Nitric oxide synthase, inducible (Mus musculus), P29477 (protein)
chain: MACPWKFLFKVKSYQSDLKEEKDINNNVKKTPCAVLSPTIQDDPKSHQNGSPQLLTGTAQNVPESLDKLHVTSTRPQYVRIKNWGSGEILHDTLHHKATSDFTCKSKSCLGSIMNPKSLTRGPRDKPTPLEELLPHAIEFINQYYGSFKEAKIEEHLARLEAVTKEIETTGTYQLTLDELIFATKMAWRNAPRCIGRIQWSNLQVFDARNCSTAQEMFQHICRHILYATNNGNIRSAITVFPQRSDGKHDFRLWNSQLIRYAGYQMPDGTIRGDAATLEFTQLCIDLGWKPRYGRFDVLPLVLQADGQDPEVFEIPPDLVLEVTMEHPKYEWFQELGLKWYALPAVANMLLEVGGLEFPACPFNGWYMGTEIGVRDFCDTQRYNILEEVGRRMGLETHTLASLWKDRAVTEINVAVLHSFQKQNVTIMDHHTASESFMKHMQNEYRARGGCPADWIWLVPPVSGSITPVFHQEMLNYVLSPFYYYQIEPWKTHIWQNEKLRPRRREIRFRVLVKVVFFASMLMRKVMASRVRATVLFATETGKSEALARDLATLFSYAFNTKVVCMDQYKASTLEEEQLLLVVTSTFGNGDCPSNGQTLKKSLFMLRELNHTFRYAVFGLGSSMYPQFCAFAHDIDQKLSHLGASQLAPTGEGDELSGQEDAFRSWAVQTFRAACETFDVRSKHHIQIPKRFTSNATWEPQQYRLIQSPEPLDLNRALSSIHAKNVFTMRLKSQQNLQSEKSSRTTLLVQLTFEGSRGPSYLPGEHLGIFPGNQTALVQGILERVVDCPTPHQTVCLEVLDESGSYWVKDKRLPPCSLSQALTYFLDITTPPTQLQLHKLARFATDETDRQRLEALCQPSEYNDWKFSNNPTFLEVLEEFPSLHVPAAFLLSQLPILKPRYYSISSSQDHTPSEVHLTVAVVTYRTRDGQGPLHHGVCSTWIRNLKPQDPVPCFVRSVSGFQLPEDPSQPCILIGPGTGIAPFRSFWQQRLHDSQHKGLKGGRMSLVFGCRHPEEDHLYQEEMQEMVRKRVLFQVHTGYSRLPGKPKVYVQDILQKQLANEVLSVLHGEQGHLYICGDVRMARDVATTLKKLVATKLNLSEEQVEDYFFQLKSQKRYHEDIFGAVFSYGAKKGSALEEPKATRL
- Km [7]: 20 µM
- Km [8]: 9.5 µM
- Km [9]: 582 µM
- kcat/Km [10]: 99000 M⁻¹ s⁻¹
- kcat/Km [11]: 110000 M⁻¹ s⁻¹
- kcat/Km [12]: 3000 M⁻¹ s⁻¹
